Screening data from PubChem.
T cruzi repl – inhibitors of intracellular T. cruzi growth, primary screen, luminescence, NIH3T3 host cells; T. cruzi beta-gal in NIH3T3, 90 h; inhibition, % (test concentration not listed); 1.4% of 300,000 active; AID 1885, 2009;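 active = mean inhibition across valid replicates above about 55%, limit read from the data; inconclusive = mean below that limit but half or more replicates reach it; inactive = mean below it, under half of replicates reach it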;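 note: signal also drops with host cell toxicity which is not excluded here; 0% = plate median of DMSO wells and 100% = zero luminescence signal; higher percent means less beta-gal luminescence so fewer parasites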
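System: Mouse NIH/3T3 fibroblasts infected with β-gal-expressing T. cruzi Tulahuen C4 | Quantity: NIH/3T3 cells, 5,000 per well | Reagent: 5000 reporter trypomastigotes per well | Dosing: Compound pinned at 50 nL/well, DMSO | Schedule: 3 h host attachment, then at least 90 h co-culture | Detection: GalScreen luminescence, 60 min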
CSC inhib – cancer stem cell viability inhibitors, primary screen, luminescence; cancer stem cell-like cells viability; inhibition, % at 7.5 µM; 1.1% of 300,000 active; in the data active = inhibition above about 75%; inconclusive = no clear call, values can overlap the other calls; tested in HMLE shEcad cells
SKKanGAS inh – S. pyogenes SKKanGAS growth inhibitors in kanamycin, primary screen, streptokinase expression inhibitor project, SKKanGAS strain, BacTiter-Glo luminescence. 6 h. inhibition, % at 7.5 µM. 1.3% of 300,000 active;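 active = mean replicate score, as percent of positive control median, at least 50; inconclusive = mean below 50 but one replicate at or above 50; inactive = mean and every replicate below 50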;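 note: strain carries kanamycin resistance gene driven by streptokinase promoter and grows in 40 µg/ml kanamycin; loss of luminescence reflects streptokinase promoter inhibition or plain growth inhibition; 0% = median of DMSO wells and 100% = positive control at its reference dose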
Mdm2 MdmX PPI – inhibitors of human Mdm2-MdmX association, primary screen, cell-based, luminescence, split luciferase, SaOS-2, uHTS | 3% of 330,000 active | inhibition, % at 8 µM | Protein Mdm4 (Homo sapiens) + E3 ubiquitin-protein ligase Mdm2 (Homo sapiens), … | SaOS-2 split-luciferase Mdm2/MdmX complementation | AID 485346, 2010;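 active = inhibition of at least 50% at 8 µM in the primary screen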
Target sequence (O15151 whole entry, looked up): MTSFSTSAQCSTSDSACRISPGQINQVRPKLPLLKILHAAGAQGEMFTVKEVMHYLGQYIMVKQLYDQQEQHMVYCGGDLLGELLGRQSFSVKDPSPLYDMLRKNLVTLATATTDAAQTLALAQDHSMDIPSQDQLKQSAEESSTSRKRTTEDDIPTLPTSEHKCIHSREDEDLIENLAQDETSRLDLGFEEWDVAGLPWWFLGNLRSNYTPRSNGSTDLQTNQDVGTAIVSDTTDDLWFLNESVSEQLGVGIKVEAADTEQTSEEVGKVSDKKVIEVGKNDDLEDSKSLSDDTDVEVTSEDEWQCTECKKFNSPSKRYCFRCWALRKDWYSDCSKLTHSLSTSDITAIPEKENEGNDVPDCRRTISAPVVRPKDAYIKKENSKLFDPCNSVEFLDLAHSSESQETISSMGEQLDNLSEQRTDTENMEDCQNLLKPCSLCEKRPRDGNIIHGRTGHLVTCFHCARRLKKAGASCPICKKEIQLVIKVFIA
Target sequence (Q00987 whole entry, looked up): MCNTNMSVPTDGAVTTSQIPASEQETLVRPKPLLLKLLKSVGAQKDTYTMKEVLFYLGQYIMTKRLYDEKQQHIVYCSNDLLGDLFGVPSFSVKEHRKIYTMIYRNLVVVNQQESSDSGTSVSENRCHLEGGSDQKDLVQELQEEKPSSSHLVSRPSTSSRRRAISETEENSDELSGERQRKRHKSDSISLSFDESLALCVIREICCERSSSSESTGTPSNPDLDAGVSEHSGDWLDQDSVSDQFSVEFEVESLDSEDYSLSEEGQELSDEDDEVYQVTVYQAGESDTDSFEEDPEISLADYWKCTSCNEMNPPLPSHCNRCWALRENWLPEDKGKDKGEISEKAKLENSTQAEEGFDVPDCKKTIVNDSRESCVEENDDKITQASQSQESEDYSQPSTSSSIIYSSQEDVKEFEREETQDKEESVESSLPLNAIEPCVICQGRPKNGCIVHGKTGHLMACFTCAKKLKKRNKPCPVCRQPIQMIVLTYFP
aSyn 5UTR inh – MLPCN primary screen, SNCA 5' untranslated region | alpha-synuclein 5'UTR reporter, inhibitor activity | inhibition, % (tested at 7.5 µM) | 0.82% of 300,000 active | AID 1813, 2009; in the data active = inhibition above about 60%; inconclusive = no clear call, values can overlap the other calls;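 note: H4 neuroglioblastoma cells stably carrying SNCA 5'UTR luciferase fusion; 0% = DMSO wells and 100% = positive control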
Mdm2 MdmX conf – Mdm2-MdmX complex disruptors, retested hits, confirmation, luminescence, single concentration. shares compounds with Mdm2 MdmX PPI. Mdm2-MdmX binding, luminescent assay. inhibition, % at 8 µM. 55% of 10,000 active; in the data active = inhibition above about 40%
FLuc counter – full-length luciferase signal inhibition, confirmation, counter-screen for Mdm2/MdmX interaction inhibitor project, cell-based, single concentration, SaOS-2; shares compounds with Mdm2 MdmX PPI; AID 504607, 2011; inhibition, % at 8 µM; 77% of 6,200 active; SaOS-2 full-length luciferase counterscreen, luminescence;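 active = mean inhibition at 8 µM reaching about 37%, which flags the compound as non-specific, limit read from the data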;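 note: p53-null SaOS-2 cells with luciferase driven by a doxycycline-inducible promoter; compound on cells about two nights before reading with doxycycline added after day one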
Numbers without * were called inactive; ? = inconclusive; / = not tested or not shown. Compounds with a hit are over-represented: about 5.4% of the library has one in this group of screens.

SMILES	T cruzi repl	CSC inhib	SKKanGAS inh	Mdm2 MdmX PPI	aSyn 5UTR inh	Mdm2 MdmX conf	FLuc counter
Clc1ccc(OCCCn2ccnc2)c(Br)c1	53	15	-1	8	-4	/	/
COc1ccc2nc(-c3ccccc3)nc(C3CCCCC3)c2c1	1	54	13	-7	2	/	/
O=C(c1cnn2c1NC(c1ccco1)CC2C(F)(F)F)N1CCN(c2cccc(Cl)c2)CC1 (stereo not given)	15	57	12	59*	-71	51*	56*
N/C(CCS(=O)(=O)c1ccc(Cl)cc1)=N\OC(=O)c1ccccc1Cl	-24	-7	-4	92*	-4	87*	50*
O=C(CN1C(=O)/C(=C\c2ccccc2Cl)Oc2ccccc21)NCc1cccnc1	37	20	1	76*	-13	1	/
COc1ccc(/C(N)=N/OC(=O)CC2CCCCC2)cc1OC	-5	-3	-2	67*	-60	15	/
CCN(CC)CCNC1=NCCn2c1cc1cc(OC)ccc12	50	16	-5	64*	-39	64*	68*
Nc1ccn([C@@H]2O[C@H](CO)[C@@H](O)C2O)c(=O)n1 (stereo not given in full)	0	52	3	65*	72*	70*	47*
Cc1nc(-c2ccc(C(=O)Nc3ccc(F)cc3)cc2)cs1	-27	14	/	-89	-109	/	/
CC(C)NC(=O)c1c(O)c2ccccc2[nH]c1=O	-14	-5	7	84*	-51	83*	46*
Cc1ccc(O)c(CNCCNCc2cc(C)ccc2O)c1	27	-17	9	73*	28	52*	33
COc1ccc(COc2cc(-c3cccc(OC)c3)nc3ccc(NC(=O)c4ccc(OC)cc4)cc23)cc1	3	62	21	52*	18	40*	62*
Cc1cccc(OCCCC(=O)NNC(=O)CCN2CCN(c3ccccc3)CC2)c1	-6	-6	-8	24	10	/	/
O=C(Nc1ccccc1Cl)c1cc[n+](Cc2ccc([N+](=O)[O-])cc2)cc1	-10	-6	-4	10	3	/	/
Cc1ccc2nc(N(CCCN(C)C)C(=O)c3ccc(S(=O)(=O)N(C)C)cc3)sc2c1	53	-5	1	2	16	/	/
CCOc1ccc(OCc2ccc(C(=O)NN=Cc3ccc[nH]3)cc2)cc1	/	92*	/	84*	/	73*	28
CC1=Nc2cc(C(=O)NCCCOC(C)C)ccc2Sc2ccc(C)cc21	28	59	2	63*	77*	52*	81*
Cc1ccnc(NC(=O)c2cc3c(=O)oc4ccc(C)cc4c3s2)c1	-10	-2	6	70*	-43	38	74*
CCOC(=O)COc1ccc2ccccc2c1/C=C/[N+](=O)[O-]	11	-8	11	/	3	/	/
O=C(NCCCNc1ccc([N+](=O)[O-])cc1)C(F)(F)F	-13	-7	0	6	-13	/	/
O=C(N/N=C/c1ccc[nH]1)c1ccccc1OCc1ccc(F)cc1	4	-6	-8	-14	11	/	/
Cc1ccc(C)c(CN2CCC(CNC(=O)Nc3ccc(C)c(C)c3)CC2)c1	19	-3	2	18	-14	/	/
Cn1nc(-c2ccc(N3CCOCC3)c(NS(=O)(=O)c3ccccc3)c2)c2ccccc2c1=O	2	-6	8	65*	7	31	/
CC1=CC(C)(C)N(C(=O)CN2C(=O)c3ccccc3C2=O)c2ccccc21	-6	0	15	17	15	/	/
O=C(NC1CCN(Cc2ccc(Cl)cc2)CC1)c1cn(-c2ccccc2)nc1-c1cccnc1	/	-5	/	53*	/	32	/
SMILES	T cruzi repl	CSC inhib	SKKanGAS inh	Mdm2 MdmX PPI	aSyn 5UTR inh	Mdm2 MdmX conf	FLuc counter
CCOC(=O)c1cc(C#N)c(N2CCN(C(=O)c3cccc(C(F)(F)F)c3)CC2)nc1C(F)(F)F	/	-6	7	24	/	/	/
CCc1nc(N=Nc2c(O)[nH]c3ccccc23)c2c3c(sc2n1)CCC3	-7	13	0	87*	43	13	/
CCOC(=O)c1c(C)nc2sc(C(=O)Nc3ccc(C(C)=O)cc3)c(N)c2c1-c1ccc(OC)cc1	34	63	27	6	-90	/	/
CC(C)[n+]1ccn(C2=C([O-])c3ccccc3C(=O)/C2=N\S(=O)(=O)c2ccccc2)c1	-2	4	-7	32	32	/	/
CCc1ccc(Oc2coc3cc(OCC(=O)Nc4cc(C)ccc4C)ccc3c2=O)cc1	-8	23	1	52*	?	14	/
CCc1nn(CC(=O)NCCCc2ccccc2)c(=O)c2cc3cc(F)ccc3n12	-1	-17	8	56*	-8	-1	/
C=CCC[C@@H](Cc1ccc(F)cc1)C(=O)OC[C@@H](Cc1c[nH]c2ccccc12)NC(=O)[C@@H](CC=C)CC(=O)NCCO	/	/	/	35	/	/	/
O=C(CCl)N1CCN(C(=O)C2COc3ccccc3O2)CC1 (stereo not given)	/	-8	/	67*	/	30	/
COc1ccccc1-c1cc(C(F)(F)F)nc(S(C)(=O)=O)n1	-60	85*	-7	97*	-27	79*	53*
CCc1ccc(NC(=O)c2sc3nc(C)nc(N4CCN(c5ccccn5)CC4)c3c2C)cc1	29	14	32	38	-8	/	/
CC(Sc1nc(-c2ccco2)nc2c1c(=O)n(C)c(=O)n2C)C(=O)O (stereo not given)	-10	-17	8	12	9	/	/
Cc1nn(C)cc1S(=O)(=O)Nc1ncccn1	10	4	-3	2	-3	/	/
CC[n+]1ccccc1/C=C1\Sc2ccc(C)cc2N1C	63*	2	4	66*	33	65*	42*
Cc1ccc(NC(=O)c2ccccc2)cc1	-2	14	3	-64	-164	/	/
COc1cc(/C=N/NC(=O)c2cccnc2)ccc1OC(=O)c1ccc([N+](=O)[O-])cc1	5	1	-4	-11	-6	/	/
Cc1ccc(C(CC(=O)NCCCN(C)C)c2ccc(OC(C)C)cc2)cc1 (stereo not given)	21	-3	-14	-2	-43	/	/
COc1ccc(CN(CCC(c2ccc(F)cc2)C2CCOC(C)(C)C2)C(=O)c2ccco2)cc1 (stereo not given)	26	27	2	76*	6	53*	131*
CCn1c2ccccc2c2nc3cc(S(=O)(=O)N4CCOCC4)ccc3nc21	11	/	4	/	23	/	/
COc1cc(-c2noc(C)c2C#Cc2ccccn2)cc(OC)c1OC	-9	82*	-13	65*	86*	78*	77*
